22 compounds from ChEMBL document CHEMBL1140077, “Lipid-lowering (hetero)aromatic tetrahydro-1,4-oxazine derivatives with antioxidant and squalene synthase inhibitory activity” (J Med Chem, 2008) can be followed below.

One assay deals with Liver microsomes. The assay can be described thus: Inhibition of lipid peroxidation in heat-inactivated rat liver microsomes after 45 mins. In kind it is functional, Microsome. In outline: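 Heat-inactivated liver microsomes from untreated rats (2.5 mg protein/mL) with 0.2 mM ascorbate in Tris-HCl/KCl (50/150 mM, pH 7.4), compound 10 µM-1 mM in DMSO; started with FeSO4 (10 µM), 37 °C 45 min. TBAR read at 535 vs 600 nm; duplicates; IC50 as mean concentration giving 50% inhibition of peroxidation.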
(In general: Liver microsomes are vesicles of endoplasmic reticulum, rich in cytochrome P450 enzymes.)

A further assay has as its target T1, Squalene synthase (Rattus norvegicus, UniProt Q02769).
T1 sequence (Q02769 whole entry): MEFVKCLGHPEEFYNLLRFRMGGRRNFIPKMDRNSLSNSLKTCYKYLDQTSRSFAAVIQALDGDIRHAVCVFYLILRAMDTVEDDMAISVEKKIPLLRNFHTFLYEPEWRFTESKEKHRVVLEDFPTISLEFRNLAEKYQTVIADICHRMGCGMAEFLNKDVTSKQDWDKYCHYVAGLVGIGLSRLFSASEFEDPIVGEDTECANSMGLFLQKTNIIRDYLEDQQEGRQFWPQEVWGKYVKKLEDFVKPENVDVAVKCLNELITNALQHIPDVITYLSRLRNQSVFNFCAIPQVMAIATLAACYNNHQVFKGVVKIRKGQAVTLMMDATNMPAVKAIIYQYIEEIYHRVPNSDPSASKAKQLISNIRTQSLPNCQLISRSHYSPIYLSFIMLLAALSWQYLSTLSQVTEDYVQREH
The assay is described as follows: Inhibition of squalene synthase in rat liver microsome measured by conversion of [3H]FPP to squalene. In kind it is microsomes. In outline:
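Rat liver microsomes (18 µg protein/mL) in 50 mM phosphate pH 7.4 with 10 mM MgCl2, 0.5 mM NADPH, compound in ethanol; preincubated 10 min 37 °C, started with [3H]FPP (0.5 µM), 10 min 37 °C. Stopped with ethanolic KOH, 65 °C 30 min, petroleum ether extract counted by scintillation; triplicates, IC50 from mean.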

Assay [1] relates to Rattus norvegicus. The assay is described as follows: Decrease in triglyceride level in Fischer 344 rat plasma at 56 umol/kg, ip after 24 hrs. In kind it is functional. Further details: scale not given: the % may be the effect or the level left. In outline: (§1)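 Male Fischer-344 rats (180-220 g) made hyperlipidemic with Triton WR 1339 (200 mg/kg ip, aqueous); 1 h later compound (56 µmol/kg) in saline or saline alone given ip. Aortic blood taken at 24 h; plasma total cholesterol, LDL-C and triglycerides measured with kits in duplicate; mean of 8-10 rats per compound.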

In assay [2] the test system is Rattus norvegicus. The assay can be described thus: Decrease in LDL-cholesterol level in Fischer 344 rat plasma at 56 umol/kg, ip after 24 hrs. Format: functional. Further details: scale not given: the % may be the effect or the level left. The gist of the method:
as §1

For assay [3], the system named is Rattus norvegicus. The assay is described as follows: Decrease in total cholesterol level in Fischer 344 rat plasma at 56 umol/kg, ip after 24 hrs. Further details: scale not given: the % may be the effect or the level left. In kind it is functional. In outline:
as §1

SMILES strings stand for the structures.

In the case of `CN1CC(O)(c2ccc(-c3ccccc3)cc2)OC2CCCCC21` (stereo not given), the IC50 in the assay with Liver microsomes worked out at 450 µM; against Squalene synthase, 36 µM. Further, the Activity with Rattus norvegicus [1] worked out at 49%; with Rattus norvegicus [2], 51%; in the assay with Rattus norvegicus [3], 54%.
The like results for `CN1CCOC(O)(c2ccc(-c3cccs3)cc2)C1` (stereo not given) were, in that order, 87 µM, 5 µM, 38%, 61% and 48%.
As to `OC1(c2ccc(-c3ccccc3F)cc2)CN2CCCCC2CO1` (stereo not given), the IC50 stood at 390 µM in the assay on Liver microsomes and 10 µM against Squalene synthase. Moreover, the Activity with Rattus norvegicus [1] turned out to be 15%; in the assay with Rattus norvegicus [2], 11%; in the assay with Rattus norvegicus [3], 5%.
The like results for `OC1(c2ccc(-c3cccs3)cc2)CN2CCCCC2CO1` (stereo not given) were, in that order, 174 µM, 7 µM, 29%, 46% and 43%.
Consider `CN1CCOC(O)(c2ccc(-c3ccc(Br)s3)cc2)C1` (stereo not given), for which the results for the IC50 in the assay on Liver microsomes and against Squalene synthase were 51 µM and 13 µM, respectively. In addition, the Activity with Rattus norvegicus [1] was determined as 35%; in the assay on Rattus norvegicus [2] it was 26%; in the assay with Rattus norvegicus [3], 43%.
`OC1(c2ccc(-c3ccc(Br)s3)cc2)CN2CCCCC2CO1` (stereo not given): the IC50 stood at 164 µM in the assay with Liver microsomes and 7 µM at Squalene synthase. The Activity was determined as 37% with Rattus norvegicus [1], 35% in the assay on Rattus norvegicus [2] and 36% in the assay with Rattus norvegicus [3].
With `CN1CCOC(O)(c2ccc(-c3nc4ccccc4s3)cc2)C1` (stereo not given), the IC50 with Liver microsomes is 113 µM; against Squalene synthase it was 2 µM. Moreover, the values for the Activity with Rattus norvegicus [1], in the assay with Rattus norvegicus [2] and with Rattus norvegicus [3] were 44%, 53% and 46%, respectively.
`CN1CC(O)(c2ccc(-c3nc4ccccc4s3)cc2)OC2CCCCC21` (stereo not given): the IC50 in the assay with Liver microsomes came out at 202 µM; against Squalene synthase, 6 µM. In addition, the Activity turned out to be 0% in the assay with Rattus norvegicus [1], 24% in the assay with Rattus norvegicus [2] and 0% with Rattus norvegicus [3].
Turning to `CN1CC(O)(c2ccc(-c3cccs3)cc2)OC2CCCCC21` (stereo not given), the IC50 in the assay with Liver microsomes came to 20 µM; against Squalene synthase, 10 µM. Moreover, the Activity came out at 47% with Rattus norvegicus [1], 46% in the assay with Rattus norvegicus [2] and 45% in the assay with Rattus norvegicus [3].
The like results for `OC1(c2ccc(-c3ccc(Cl)cc3)cc2)CN2CCCCC2CO1` (stereo not given) were, in that order, 178 µM, 15 µM, 52%, 35% and 44%.
For the compound `CN1CCOC(O)(c2ccc(-c3ccc(Br)cc3)cc2)C1` (stereo not given), the IC50 was determined as 220 µM with Liver microsomes and 6 µM against Squalene synthase. Moreover, the figures for the Activity in the assay with Rattus norvegicus [1], with Rattus norvegicus [2] and in the assay on Rattus norvegicus [3] were 51%, 36% and 47%, respectively.
For the compound `OC1(c2ccc(-c3nc4ccccc4s3)cc2)CN2CCCCC2CO1` (stereo not given), the IC50 with Liver microsomes worked out at 187 µM; at Squalene synthase, 5 µM. In addition, the Activity amounted to 46% in the assay with Rattus norvegicus [1], 41% with Rattus norvegicus [2] and 55% in the assay on Rattus norvegicus [3].
With `CN1CC(O)(c2ccc(-c3ccccc3F)cc2)OC2CCCCC21` (stereo not given), the IC50 with Liver microsomes is 490 µM; against Squalene synthase, 42 µM. Moreover, the values for the Activity in the assay on Rattus norvegicus [1], with Rattus norvegicus [2] and in the assay on Rattus norvegicus [3] were 25%, 47% and 18%, respectively.
On to `OC1(c2ccc(-c3ccc(Br)cc3)cc2)CN2CCCCC2CO1` (stereo not given), for which the IC50 is 139 µM in the assay with Liver microsomes and 3 µM at Squalene synthase. Also, the Activity in the assay on Rattus norvegicus [1] is recorded as 17%; with Rattus norvegicus [2] it was 6%; with Rattus norvegicus [3], 17%.
As for `CN1CCOC(O)(c2ccc(-c3ccc(F)cc3)cc2)C1` (stereo not given), the IC50 came to 330 µM with Liver microsomes and 23 µM at Squalene synthase. The figures for the Activity in the assay on Rattus norvegicus [1], in the assay on Rattus norvegicus [2] and with Rattus norvegicus [3] were 18%, 36% and 23%, respectively.
As to `CN1CCOC(O)(c2ccc(-c3ccc(Cl)cc3)cc2)C1` (stereo not given), the IC50 is 111 µM with Liver microsomes and 9 µM against Squalene synthase. Also, the Activity in the assay with Rattus norvegicus [1] came out at 70%; in the assay on Rattus norvegicus [2] it was 57%; with Rattus norvegicus [3] it was 63%.
For `CN1CC(O)(c2ccc(-c3ccc(Cl)cc3)cc2)OC2CCCCC21` (stereo not given), the IC50 with Liver microsomes was found to be 180 µM; against Squalene synthase, 9 µM. Moreover, the Activity with Rattus norvegicus [1] is given as 41%; with Rattus norvegicus [2], 29%; with Rattus norvegicus [3], 11%.
`CN1CC(O)(c2ccc(-c3ccc(F)cc3)cc2)OC2CCCCC21` (stereo not given): the IC50 in the assay with Liver microsomes came to 420 µM; at Squalene synthase it was 28 µM. Also, the Activity in the assay on Rattus norvegicus [1] worked out at 94%; in the assay with Rattus norvegicus [2] it was 33%; in the assay with Rattus norvegicus [3], 41%.
Regarding `OC1(c2ccc(-c3ccc(F)cc3)cc2)CN2CCCCC2CO1` (stereo not given), the IC50 with Liver microsomes is 162 µM; against Squalene synthase it was 10 µM. Moreover, the results for the Activity in the assay on Rattus norvegicus [1], in the assay with Rattus norvegicus [2] and in the assay with Rattus norvegicus [3] were 95%, 11% and 27%, respectively.
Consider `CN1CC(O)(c2ccc(-c3ccc(Br)s3)cc2)OC2CCCCC21` (stereo not given), for which the IC50 in the assay on Liver microsomes amounted to 160 µM; at Squalene synthase, 1 µM. For the same compound, the Activity in the assay on Rattus norvegicus [1] amounted to 26%; in the assay on Rattus norvegicus [2] it was 45%; with Rattus norvegicus [3], 35%.
On to `CN1CCOC(O)(c2ccc(-c3ccccc3F)cc2)C1` (stereo not given), for which the IC50 in the assay on Liver microsomes was 182 µM; against Squalene synthase it was 40 µM. The Activity is listed as 64% in the assay with Rattus norvegicus [1], 82% with Rattus norvegicus [2] and 67% with Rattus norvegicus [3].
The like results for `CN1CC(O)(c2ccc(-c3ccc(Br)cc3)cc2)OC2CCCCC21` (stereo not given) were, in that order, 200 µM, 4 µM, 7%, 53% and 23%.

One may read the IC50 as the concentration needed to halve the response being measured.
